FGF22 binding = binders of human FGF22 protein, primary screen, FGF22 synaptogenesis inhibitor project, biophysical, thermal shift, single point. actives 1.5% (n = 340,000). recombinant FGF22 thermal shift, SYPRO orange fluorescence; percent of sucrose octasulfate shift, DMSO zero. activity (Tm shift, normalised), % at 9.99 µM;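 active = mean Tm shift, scaled 0 neutral to 100 positive control, at about 1.3% or above, every replicate too, limit read from the data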
Env fusion inh = inhibitors of HIV-1 Env-driven cell-cell fusion, primary screen, HeLa-JRFL effector, CEM21 target cells, luciferase; inhibition, % at 12.3 µM; actives 1.1% (n = 360,000); AID 651610, 2012;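 active = mean replicate inhibition score of at least 50 and every replicate individually at or above 50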
ERAP1 inh = human ERAP1 aminopeptidase inhibitors, primary screen, biochemical, single point, plate reader; inhibition, % at 10.7 µM; Endoplasmic reticulum aminopeptidase 1 (Homo sapiens), Q9NZ08; AID 652197, 2013; recombinant ERAP1, Leu-AMC fluorescence, 60 min; actives 0.15% (n = 340,000);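 active = mean replicate inhibition of at least 30%, or all replicates individually reaching that 30% level; inactive = mean below 30% and not every replicate reaching it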
Target sequence (Q9NZ08 whole entry, looked up): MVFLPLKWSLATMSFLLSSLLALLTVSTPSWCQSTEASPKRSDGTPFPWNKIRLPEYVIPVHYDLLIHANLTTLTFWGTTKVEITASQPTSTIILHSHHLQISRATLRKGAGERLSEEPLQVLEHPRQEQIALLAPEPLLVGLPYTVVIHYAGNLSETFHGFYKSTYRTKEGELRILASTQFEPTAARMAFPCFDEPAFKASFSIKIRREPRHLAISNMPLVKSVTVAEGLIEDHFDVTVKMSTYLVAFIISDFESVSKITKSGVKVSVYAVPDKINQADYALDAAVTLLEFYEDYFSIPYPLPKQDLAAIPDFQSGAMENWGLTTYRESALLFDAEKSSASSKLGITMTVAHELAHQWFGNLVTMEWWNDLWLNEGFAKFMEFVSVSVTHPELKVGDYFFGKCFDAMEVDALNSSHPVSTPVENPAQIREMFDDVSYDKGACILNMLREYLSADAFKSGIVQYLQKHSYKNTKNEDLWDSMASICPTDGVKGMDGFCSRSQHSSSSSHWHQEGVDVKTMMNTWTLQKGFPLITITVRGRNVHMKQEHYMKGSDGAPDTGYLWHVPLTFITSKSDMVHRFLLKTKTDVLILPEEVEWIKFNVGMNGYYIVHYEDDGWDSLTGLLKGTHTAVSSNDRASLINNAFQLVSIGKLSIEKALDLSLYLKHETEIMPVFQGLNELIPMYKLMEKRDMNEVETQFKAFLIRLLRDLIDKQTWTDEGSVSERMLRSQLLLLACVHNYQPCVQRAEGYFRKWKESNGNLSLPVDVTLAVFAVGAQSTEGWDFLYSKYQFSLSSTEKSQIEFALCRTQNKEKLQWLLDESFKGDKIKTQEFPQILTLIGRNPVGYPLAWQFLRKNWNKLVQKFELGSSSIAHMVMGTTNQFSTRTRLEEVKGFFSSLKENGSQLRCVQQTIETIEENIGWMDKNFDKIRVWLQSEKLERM
rRNA inh HTS = reduced GFP signal of wild-type E. coli, primary screen, bacterial rRNA inhibitor project, GFP/RFP fluorescence, OD600, single point; E. coli WT GFP vs humanized-ribosome RFP mutants, 24 h; active compounds read low; DMSO median 0, no signal -100; GFP signal change (wild-type ribosome), % (no concentration beside the values); actives 1.6% (n = 350,000);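 active = significant combined selectivity score with lowered wild-type GFP, culture density cut under 30%, mutant RFP and density less affected; inactive = any of these conditions unmet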
Cneo AK release = Cryptococcus neoformans cell lysis inducers, primary screen, AK release luminescence, single concentration; C. neoformans lysis, adenylate kinase release luminescence, 4 h; normalised: neutral wells 0, clomiphene wells 100; lysis activity, % at 15 µM; actives 0.2% (n = 360,000);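 active = mean lysis activity across replicates of at least 80%, whatever share of replicates individually reach that level; inactive = mean lysis activity below 80%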
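Material: C. neoformans cells; Schedule: 4 h static compound exposure, 37 °C, read 1 h post-reagent; Measured by: adenylate kinase release luminescence; Read-out: signal increase indicating cell lysis; Controls: Clomiphene as positive lysis control.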
PGC1a acetyl inh = inhibitors of PGC1a acetylation signal, primary screen, cell-based, U2OS, AlphaScreen, inhibitor mode. AlphaScreen anti-acetyl-lysine; with virally co-expressed GCN5 acetyltransferase. inhibition, % at 15.6 µM. actives 0.17% (n = 350,000). AID 651687, 2012;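 active = every replicate shows inhibition of at least 40%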
Large screens that a line does not name were inactive; [ ] = dose if it differs, or a comment. An excerpt weighted towards active compounds, which were near 3.5% of everything screened.

CCOC(=O)[C@H]1[C@H]2COc3ccc(Br)cc3[C@H]2N2C(=O)CN(Cc3ccc(Cl)cc3)C(=O)[C@@]12C	none (no result: Env fusion inh, PGC1a acetyl inh)
C[C@H](CO)N1C[C@H](C)[C@H](CN(C)S(=O)(=O)c2cccs2)Oc2ccc(NC(=O)Nc3ccccc3)cc2CC1=O	Env fusion inh 105[16.7 µM]
CC1CCN(c2ccc3nnc(CCC(=O)Nc4cccc(F)c4)n3n2)CC1	rRNA inh HTS -30
Cc1cccc(C)c1NC(=O)Nc1ccc(S(N)(=O)=O)cc1	none (no result: PGC1a acetyl inh)
CCN(C[C@H]1N[C@@](CC)(C(=O)OC)[C@H]2C(=O)N(Cc3ccccc3)C(=O)[C@@H]12)S(=O)(=O)c1ccc(C(C)(C)C)cc1	Env fusion inh 58 (no result: PGC1a acetyl inh)
CCC/C=C(\CCC)C(NS(=O)(=O)c1cccc2cccnc12)c1ccc(C(=O)OC)cc1 (stereo unspecified)	Env fusion inh 90.0 (no result: Cneo AK release, PGC1a acetyl inh)
COCC(=O)N(C)C[C@H]1Oc2ncc(-c3cccc(OC)c3)cc2C(=O)N([C@H](C)CO)C[C@@H]1C	none
Cc1ccc2ccccc2c1CSc1nc(N)nc2c1ncn2CC(C)C	rRNA inh HTS -29.8 (no result: Cneo AK release)
C[C@H](CO)N1C[C@H](C)[C@H](CN(C)S(=O)(=O)c2ccccc2)Oc2ccc(NS(=O)(=O)c3ccc(F)cc3)cc2CC1=O	Env fusion inh 58[16.7 µM]
C/C(=N\Nc1nc2ccccc2[nH]1)c1ccc2c(c1)OCCO2	rRNA inh HTS -48 (no result: Cneo AK release, PGC1a acetyl inh)
Oc1ccc(C[C@H]2CN([C@@H](Cc3ccccc3)CN3CCC[C@@H]3CN3C(=S)NC[C@@H]3Cc3ccccc3)C(=S)N2CC2CCCCC2)cc1	none
CC(=O)NC(C)c1cc(Cl)c2cccnc2c1O (stereo unspecified)	FGF22 binding 45 (no result: Env fusion inh)
C[C@@H]1CN([C@H](C)CO)C(=O)Cc2cc(NS(=O)(=O)c3ccc(Cl)cc3)ccc2O[C@@H]1CN(C)Cc1ccccc1	none (no result: PGC1a acetyl inh)
CC(OC(=O)C1CC1)C(=O)Nc1cc(C(F)(F)F)ccc1Cl (stereo unspecified)	FGF22 binding 44 (no result: PGC1a acetyl inh)
CN1[C@@H]2Cn3c(ccc(-c4ccc(F)cc4)c3=O)[C@H]1[C@@H](C(=O)NC1CCCC1)[C@@H]2CO	none (no result: FGF22 binding, Env fusion inh, Cneo AK release)
O=C(Nc1nc2ccc(F)cc2s1)c1ccc([N+](=O)[O-])o1	rRNA inh HTS -26 (no result: PGC1a acetyl inh)
C[C@H]1CN([C@@H](C)CO)C(=O)c2cc(C#CCN(C)C)cnc2O[C@@H]1CN(C)C	none
Cc1cc(C)c(-n2c(SCc3nc4ccccc4s3)n[nH]c2=O)c(C)c1	rRNA inh HTS -24 (no result: Cneo AK release, PGC1a acetyl inh)
CC(=O)Nc1ccc2nc(NC(=O)COc3ccccc3)sc2c1	none
OCCC1CN(Cc2cccn2-c2cccnc2)CCN1Cc1ccc(F)cc1 (stereo unspecified)	none
C[C@@H]1CN([C@@H](C)CO)C(=O)c2cc(NC(=O)Nc3cccc4ccccc34)ccc2O[C@@H](C)CCCCO[C@H]1CN(C)CC1CC1	none (no result: ERAP1 inh)
CN(CC(=O)NC(=O)Nc1ccccc1F)Cc1ccccc1F	Env fusion inh 65.6
Cc1cccc(Nc2nc(-c3ccc(F)cc3)cs2)n1	rRNA inh HTS -18
COc1ccc(-c2cc(C(F)(F)F)nc(SCC(=O)NCc3cnn(C)c3C)n2)cc1OC	none (no result: FGF22 binding, ERAP1 inh, rRNA inh HTS)
C[C@H]1CCCCO[C@@H](CN(C)C(=O)CCCN(C)C)[C@@H](C)CN([C@@H](C)CO)C(=O)c2cc(NC(=O)Nc3ccccc3)ccc2O1	none
COc1ccccc1CN(C)CC(=O)Nc1cccc2ccccc12	none
CCN1C/C(=C/c2sccc2C)c2nc3ccccc3c(C(=O)O)c2C1	none (no result: ERAP1 inh)
CC(C)C#Cc1cnc2c(c1)C(=O)N([C@H](C)CO)C[C@H](C)[C@@H](CN(C)C(=O)c1cnccn1)O2	none
O=C(Cc1ccncc1)NCC[C@H]1CC[C@H](NC(=O)C2CCCC2)[C@H](CO)O1	none
O=C(c1cc(COc2c(F)cccc2F)on1)N1C[C@H]2CC[C@H]1C2	rRNA inh HTS -20
O=C(NN=Cc1cc(Cl)ccc1[N+](=O)[O-])c1ccco1	rRNA inh HTS -19 (no result: Cneo AK release, PGC1a acetyl inh)
CCOc1ccc(-c2onc(C(F)(F)F)c2-c2cscn2)c(O)c1	rRNA inh HTS -43 (no result: Env fusion inh)
CC(Sc1ccccn1)C(=O)Nc1ccccc1 (stereo unspecified)	none (no result: FGF22 binding, ERAP1 inh, rRNA inh HTS)
COc1ccc(NC(=O)N(C)C[C@H]2Oc3ccc(NC(=O)Nc4cccc5ccccc45)cc3CC(=O)N([C@@H](C)CO)C[C@H]2C)cc1	none
O=C(CN1N=C(c2ccccc2)CCC1=O)NCCCN1CCc2ccccc2C1	none (no result: FGF22 binding, ERAP1 inh, rRNA inh HTS)
CC(=O)N1CCCCN2[C@@H](CO)[C@@H](c3ccc(-c4ccc(C)cc4)cc3)[C@@H]2C1	none (no result: Env fusion inh)
CN(CC(=O)Nc1ccccc1C(F)(F)F)C(=O)CSc1nnnn1C	none
Cc1csc(N/N=C/c2ccc([N+](=O)[O-])cc2)n1	none
CCOc1ccc(NC(=O)CN(C)C(=O)c2cccc3ccccc23)cc1OCC	none (no result: Cneo AK release)
C[C@@]12C(=O)N(CC3CCCO3)CC(=O)N1[C@H]1c3cc(Cl)ccc3OC[C@@H]1[C@@H]2c1ccccc1 (stereo partly specified)	Env fusion inh 79.9 (no result: PGC1a acetyl inh)
O=S(=O)(NCC[C@H]1CC[C@H](NS(=O)(=O)c2ccccc2Cl)[C@H](CO)O1)c1ccc(Cl)cc1	Env fusion inh 58[16.7 µM]
C[C@@]12C(=O)N(CC3CCCO3)CC(=O)N1[C@@H]1c3ccccc3OC[C@@H]1[C@@H]2c1ccccc1 (stereo partly specified)	none (no result: Env fusion inh, PGC1a acetyl inh)
CCN(CC)S(=O)(=O)c1cccc(C(=O)N[C@H](C(=O)NNC(=O)c2ccccc2)C(C)C)c1	none
O=C(CCC1CCCC1)NCCCN1CCOCC1	none (no result: FGF22 binding, ERAP1 inh, rRNA inh HTS, PGC1a acetyl inh)
COc1cccc(Nc2nc(N)c([N+](=O)[O-])c(NCc3ccccc3)n2)c1	rRNA inh HTS -34
O=C(Cc1ccccc1)N[C@H]1C=C[C@@H](CC(=O)N2CCOCC2)O[C@@H]1CO	Cneo AK release 94.9
Cc1ccc(-c2cc(C(=O)N/N=C/c3ccco3)[nH]n2)cc1	none (no result: FGF22 binding, Env fusion inh, ERAP1 inh, rRNA inh HTS)
Cc1cccc2sc(NNC(=O)c3cc(-c4cccs4)nc4ccccc34)nc12	Env fusion inh 85
COc1cccc(CC2(CO)CCCN(Cc3ccccc3Cl)C2)c1 (stereo unspecified)	none
CCCCCCOC(=O)C[N+](C)(C)CCOC1CC2CCC1(C)C2(C)C (stereo unspecified)	none (no result: FGF22 binding, ERAP1 inh, rRNA inh HTS)
CCC(C)NC(=O)c1nn(Cc2ccccc2)c(=O)c2ccccc12 (stereo unspecified)	none
Clc1ccc(C2=NNC(=NCC3CCCO3)SC2)cc1 (stereo unspecified)	FGF22 binding 43
CCCC(=O)Nc1ccc(Cl)c(NC(=S)NC(=O)c2ccco2)c1	FGF22 binding 1.5, rRNA inh HTS -16 (no result: Cneo AK release, PGC1a acetyl inh)
Oc1ccc(C[C@H]2CNC(=S)N2CC2CCCN2C[C@H](Cc2ccc(O)cc2)N2C[C@H](Cc3ccccc3)N(CC3CCCCCC3)C2=S)cc1 (stereo partly specified)	Env fusion inh 60.6 (no result: ERAP1 inh)
COc1ccc(CCNC(=O)NC2CCCCC2)cc1OC	none (no result: FGF22 binding, Cneo AK release)
O=C(CCNC(=O)c1ccco1)Nc1ccc(OC(F)F)c(Cl)c1	none (no result: PGC1a acetyl inh)
Cc1nc2c(C#N)c[nH]n2c(=O)c1CCO	none

Compound activity: PubChem, Broad Institute
